According to ChEMBL document CHEMBL3286244, “Chlorpheniramine Analogues Reverse Chloroquine Resistance in Plasmodium falciparum by Inhibiting PfCRT” (ACS Med Chem Lett, 2014):
The source made the active and inactive calls. The rule behind the calls is not given here.

Experiments:
[1] = biological target: T1, Chloroquine resistance transporter (Plasmodium falciparum) (UniProt Q9N623); test: Inhibition of chloroquine-resistant Plasmodium falciparum Dd2 CRT expressed in Xenopus laevis oocytes plasma membrane assessed as reduction of [3H]-chloroquine transportation at 100 uM after 1 to 2 hrs; type: cell-based
T1 sequence (whole entry): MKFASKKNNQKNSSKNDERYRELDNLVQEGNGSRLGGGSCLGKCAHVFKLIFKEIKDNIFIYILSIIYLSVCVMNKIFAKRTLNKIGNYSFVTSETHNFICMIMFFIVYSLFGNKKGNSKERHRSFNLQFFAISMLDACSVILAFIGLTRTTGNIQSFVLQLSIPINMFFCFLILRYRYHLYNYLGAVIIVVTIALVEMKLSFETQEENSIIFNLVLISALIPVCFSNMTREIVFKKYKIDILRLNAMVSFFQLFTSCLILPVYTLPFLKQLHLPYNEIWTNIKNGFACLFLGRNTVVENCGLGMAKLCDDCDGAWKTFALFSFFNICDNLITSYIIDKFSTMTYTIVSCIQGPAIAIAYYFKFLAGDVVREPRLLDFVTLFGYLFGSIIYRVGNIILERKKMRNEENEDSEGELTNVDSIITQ
How it was run: (§1)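 Xenopus oocytes expressing PfCRT of the CQ-resistant (PfCRTCQR) or CQ-sensitive (PfCRTCQS) form. [3H]CQ uptake measured in the presence of reverser at 100 μM extracellular.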

Plasmodium falciparum [2] = test: Antiplasmodial activity against Plasmodium falciparum C67G8 expressing chloroquine-resistance-conferring pfcrt alleles assessed as parasite growth at 800 nM after 72 hrs by SYBR Green I-based fluorescence assay relative to control; type: functional
How it was run: (§2)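 Isogenic pfcrt transfectant lines (C2GCO3 wild-type allele; C4Dd2 and C67G8 carrying CQ-resistance-conferring alleles from Dd2 or 7G8). Parasite proliferation measured in the absence of CQ with test compound at 800 nM and expressed relative to untreated control.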

[3] = biological target: T1, Chloroquine resistance transporter (Plasmodium falciparum); test: Inhibition of CTR in Plasmodium falciparum C2GC03 expressing wild-type pfcrt allele assessed as increase of accumulation of [3H]-chloroquine level at 1 uM after 1 hr
How it was run: (§3)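 Isogenic pfcrt transfectant lines C2GCO3 (wild-type allele), C4Dd2 and C67G8 (CQ-resistance alleles from Dd2 or 7G8). CQ accumulation ratio measured with and without reverser. Expressed as fold increase in accumulation ratio over control.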

[4] = biological target: Chloroquine resistance transporter (Plasmodium falciparum, UniProt Q9N623); test: Inhibition of chloroquine-resistant Plasmodium falciparum Dd2 CRT expressed in Xenopus laevis oocytes plasma membrane assessed as reduction of [3H]-chloroquine transportation after 1 to 2 hrs; type: cell-based
How it was run: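 Xenopus oocytes expressing PfCRTCQR. Inhibition of [3H]CQ uptake measured over a range of reverser concentrations. IC50 derived from concentration-response data, reported as mean ± SEM.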

Plasmodium falciparum [5] = test: Antiplasmodial activity against Plasmodium falciparum C2GC03 expressing wild-type pfcrt allele assessed as parasite growth at 800 nM after 72 hrs by SYBR Green I-based fluorescence assay relative to control; type: functional
How it was run: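 Isogenic pfcrt transfectant parasite line C2GCO3 (wild-type pfcrt allele) was grown in a proliferation assay with the test compound at 800 nM and no chloroquine. Proliferation is expressed relative to untreated control.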

Plasmodium falciparum [6] = test: Antiplasmodial activity against Plasmodium falciparum C4Dd2 expressing chloroquine-resistance-conferring pfcrt alleles assessed as parasite growth at 800 nM after 72 hrs by SYBR Green I-based fluorescence assay relative to control; type: functional; how it was run: as §2
Plasmodium falciparum [7] = test: Response modification index, ratio of IC50 for Plasmodium falciparum C67G8 expressing chloroquine-resistance-conferring pfcrt alleles in presence of drug to IC50 for Plasmodium falciparum C67G8 expressing chloroquine-resistance-conferring pfcrt alleles in absence of 800 nM of drug; type: functional
How it was run: (§4)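 Proliferation assays on isogenic pfcrt transfectant lines (C4Dd2, C67G8). CQ IC50 determined with and without 800 nM test compound. RMI calculated as CQ IC50 with compound divided by CQ IC50 without compound.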

Plasmodium falciparum [8] = test: Response modification index, ratio of IC50 for Plasmodium falciparum C2GC03 expressing wild-type pfcrt allele in presence of drug to IC50 for Plasmodium falciparum C2GC03 expressing wild-type pfcrt allele in absence of 800 nM of drug; type: functional
How it was run: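 In a parasite proliferation assay on the isogenic pfcrt transfectant line C2GCO3 (wild-type allele), chloroquine IC50 was measured with and without the test compound at 800 nM. RMI is chloroquine IC50 with the compound divided by chloroquine IC50 without it.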

Plasmodium falciparum [9] = test: Response modification index, ratio of IC50 for Plasmodium falciparum C4Dd2 expressing chloroquine-resistance-conferring pfcrt alleles in presence of drug to IC50 for Plasmodium falciparum C4Dd2 expressing chloroquine-resistance-conferring pfcrt alleles in absence of 800 nM of drug; type: functional; how it was run: as §4
[10] = biological target: T1, Chloroquine resistance transporter (Plasmodium falciparum); test: Inhibition of chloroquine-sensitive Plasmodium falciparum D10 CRT expressed in Xenopus laevis oocytes plasma membrane assessed as reduction of [3H]-chloroquine transportation at 100 uM after 1 to 2 hrs; type: cell-based; how it was run: as §1
[11] = biological target: T1, Chloroquine resistance transporter (Plasmodium falciparum); test: Inhibition of CTR in Plasmodium falciparum C4Dd2 expressing chloroquine-resistance-conferring pfcrt alleles assessed as increase of accumulation of [3H]-chloroquine level at 1 uM after 1 hr relative to control; how it was run: as §3
[12] = biological target: T1, Chloroquine resistance transporter (Plasmodium falciparum); test: Inhibition of CTR in Plasmodium falciparum C67G8 expressing chloroquine-resistance-conferring pfcrt alleles assessed as increase of accumulation of [3H]-chloroquine level at 1 uM after 1 hr relative to control; how it was run: as §3

| SMILES | inhibition [1] | inhibition [3] | inhibition [10] | other results |
| --- | --- | --- | --- | --- |
| CCN(CC)C/C=C(\c1ccc(Cl)cc1)c1ccccn1 | inactive | inactive | inactive | Activity (Plasmodium falciparum [2]): 90%; IC50 [4]: 321 µM; Activity (Plasmodium falciparum [5]): 100%; Activity (Plasmodium falciparum [6]): 84%; Ratio IC50 (Plasmodium falciparum [7]): 0.69; Ratio IC50 (Plasmodium falciparum [8]): 1.01; Ratio IC50 (Plasmodium falciparum [9]): 0.49; fold change (FC) [11]: 1.6; fold change (FC) [12]: 1.4 |
| COc1ccc(CCN(C)CCCC(C#N)(c2ccc(OC)c(OC)c2)C(C)C)cc1OC (stereo not given) | Active | inactive |  | Activity (Plasmodium falciparum [2]): 55%; Activity (Plasmodium falciparum [5]): 43%; Activity (Plasmodium falciparum [6]): 46%; fold change (FC) [11]: 3.1; fold change (FC) [12]: 1.9 |
| CCN(CC)C/C=C(/c1ccc(Cl)cc1)c1ccccn1 | inactive |  | inactive |  |
| CN(C)C/C=C(/c1cccc(Cl)c1)c1ccccn1 | inactive | inactive | inactive |  |
| CN(C)C/C=C(\c1cccc(Cl)c1)c1ccccn1 | inactive | inactive | inactive |  |
| CN(C)CC/C=C(/c1ccc(Cl)cc1)c1ccccn1 | inactive | inactive | inactive |  |
| CN(C)CC/C=C(/c1cccc(Cl)c1)c1ccccn1 | inactive | inactive | inactive |  |
| CN(C)CC/C=C(/c1ccccn1)c1ccccc1Cl | inactive | inactive | inactive |  |
| CN(C)CC/C=C(\c1ccc(Cl)cc1)c1ccccn1 | inactive | inactive | inactive |  |
| CN(C)CC/C=C(\c1cccc(Cl)c1)c1ccccn1 | inactive | inactive | inactive |  |
| CN(C)CCC/C=C(/c1ccc(Cl)cc1)c1ccccn1 | inactive | inactive | inactive |  |
| CN(C)CCC/C=C(\c1ccc(Cl)cc1)c1ccccn1 | inactive | inactive | inactive |  |
| N#C/C=C(/c1ccccc1)c1ccccn1 | inactive | inactive | inactive |  |
| N#C/C=C(\c1ccccc1)c1ccccn1 | inactive | inactive | inactive | inhibition [11]: inactive; inhibition [12]: inactive |
| CN(C)CCCC(c1cccc(Cl)c1)c1ccccn1 (racemic) | inactive | inactive | inactive | Activity (Plasmodium falciparum [2]): 72%; IC50 [4]: 66 µM; Activity (Plasmodium falciparum [5]): 99%; Activity (Plasmodium falciparum [6]): 67%; Ratio IC50 (Plasmodium falciparum [7]): 0.35; Ratio IC50 (Plasmodium falciparum [8]): 0.95; Ratio IC50 (Plasmodium falciparum [9]): 0.27; fold change (FC) [11]: 2.7; fold change (FC) [12]: 2 |
| CN(C)CCC(c1cccc(Cl)c1)c1ccccn1 (racemic) | inactive | inactive | inactive | Activity (Plasmodium falciparum [2]): 74%; IC50 [4]: 63 µM; Activity (Plasmodium falciparum [5]): 99%; Activity (Plasmodium falciparum [6]): 75%; Ratio IC50 (Plasmodium falciparum [7]): 0.35; Ratio IC50 (Plasmodium falciparum [8]): 0.99; Ratio IC50 (Plasmodium falciparum [9]): 0.27 |
| CN(C)CCCCC(c1ccc(Cl)cc1)c1ccccn1 (racemic) | inactive | inactive | inactive | Activity (Plasmodium falciparum [2]): 79%; IC50 [4]: 180 µM; Activity (Plasmodium falciparum [5]): 100%; Activity (Plasmodium falciparum [6]): 74%; Ratio IC50 (Plasmodium falciparum [7]): 0.39; Ratio IC50 (Plasmodium falciparum [8]): 0.92; Ratio IC50 (Plasmodium falciparum [9]): 0.28; fold change (FC) [11]: 2.4; fold change (FC) [12]: 1.8 |
| CCN(CC)CCC(c1ccc(Cl)cc1)c1ccccn1 (racemic) | inactive | inactive | inactive |  |
| CN(C)CCCC(c1ccc(Cl)cc1)c1ccccn1 (racemic) | inactive | inactive | inactive |  |
| CN(C)CCCC(c1cccc(Cl)c1)c1cnccn1 (racemic) | inactive | inactive | inactive |  |
| CN(C)CCCC(c1ccccc1)c1ccccn1 (racemic) | inactive | inactive | inactive |  |
| CN(C)CCCC(c1ccccn1)c1ccccc1Cl (racemic) | inactive | inactive | inactive |  |
| CN(C)CCCC(c1cccnc1)c1cccc(Cl)c1 (racemic) | inactive | inactive | inactive |  |
| CN(C)CCCC(c1ccncc1)c1cccc(Cl)c1 (racemic) | inactive | inactive | inactive |  |
| CN(C)CCCCCC(c1ccc(Cl)cc1)c1ccccn1 (racemic) | inactive | inactive | inactive |  |
| CN(C)CCC(c1ccc(Cl)cc1)c1ccccn1 (stereo in doubt; form 1) | Active | inactive |  | fold change (FC) [11]: 2.7; fold change (FC) [12]: 2 |
| CN(C)CCC(c1ccc(Cl)cc1)c1ccccn1 (stereo in doubt; form 1) [CHLORPHENIRAMINE] |  |  |  | Activity (Plasmodium falciparum [2]): 76%; IC50 [4]: 54 µM; Activity (Plasmodium falciparum [5]): 97%; Activity (Plasmodium falciparum [6]): 78%; Ratio IC50 (Plasmodium falciparum [7]): 0.37; Ratio IC50 (Plasmodium falciparum [8]): 1.09; Ratio IC50 (Plasmodium falciparum [9]): 0.24 |
| CN(C)CCC(c1ccc(Cl)cc1)c1ccccn1 (stereo in doubt; form 2) |  | inactive |  |  |
| COc1cc(NC(C)CCCN)c2ncccc2c1 (stereo not given) [PRIMAQUINE] | Active |  |  | IC50 [4]: 68 µM |
| CC(CN1c2ccccc2Sc2ccccc21)N(C)C (stereo not given) [PROMETHAZINE] | Active |  |  | IC50 [4]: 85 µM |
